In ChEMBL document CHEMBL1250552, “Quantitative structure-activity relationship studies of threo-methylphenidate analogs” (Bioorg Med Chem, 2010):
pIC50: −log10 of the molar value.

Target: Sodium-dependent dopamine transporter (Rattus norvegicus, UniProt P23977)
Experiment: Displacement of [3H]WIN 35428 from Sprague-Dawley rat striatal tissue after 2 hrs by liquid scintillation counting
Format: tissue-based, Striatum
Settings: for pIC50: read-out: IC50; for IC50: read-out: pIC50 (converted)
Outline: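 Male Sprague–Dawley rats anesthetized with CO₂ gas. Crude synaptosomal P₂ fraction made from striatum and homogenized in 25 mM sodium phosphate, pH 7.7, at 0 °C. Rapid filtration through glass microfiber filters, then scintillation counting.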

Sequence of Sodium-dependent dopamine transporter (P23977 whole entry): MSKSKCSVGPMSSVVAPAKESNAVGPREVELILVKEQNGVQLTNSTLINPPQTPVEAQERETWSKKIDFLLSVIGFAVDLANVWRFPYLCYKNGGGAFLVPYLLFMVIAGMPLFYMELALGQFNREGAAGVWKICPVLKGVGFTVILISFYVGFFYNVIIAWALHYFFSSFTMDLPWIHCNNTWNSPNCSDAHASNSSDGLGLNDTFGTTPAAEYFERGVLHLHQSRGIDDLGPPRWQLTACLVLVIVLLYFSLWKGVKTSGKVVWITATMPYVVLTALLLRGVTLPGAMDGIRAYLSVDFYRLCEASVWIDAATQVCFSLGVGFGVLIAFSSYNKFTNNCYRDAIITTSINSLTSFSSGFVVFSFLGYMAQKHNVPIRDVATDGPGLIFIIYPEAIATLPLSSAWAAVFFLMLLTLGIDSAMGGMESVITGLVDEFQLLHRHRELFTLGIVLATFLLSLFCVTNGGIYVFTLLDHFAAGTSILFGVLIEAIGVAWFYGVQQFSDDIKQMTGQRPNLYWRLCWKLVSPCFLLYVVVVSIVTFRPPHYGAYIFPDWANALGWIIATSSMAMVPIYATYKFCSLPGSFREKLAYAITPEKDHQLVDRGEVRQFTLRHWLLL

| SMILES | pIC50 | IC50 |
| --- | --- | --- |
| COC(=O)[C@H](c1ccc(Cl)cc1)[C@H]1CCCCN1 | 7.69 | – |
| COC(=O)[C@H](c1ccc(C)cc1)[C@H]1CCCCN1 | 7.48 | – |
| COC(=O)[C@H](c1ccc(Cl)c(Cl)c1)[C@H]1CCCCN1 | 8.28 | – |
| COC(=O)[C@H](c1ccc2ccccc2c1)[C@H]1CCCCN1 | 7.96 | – |
| COC(=O)[C@H](c1ccccc1Cl)[C@H]1CCCCN1 | 5.71 | – |
| COC(=O)[C@H](c1ccccc1Br)[C@@]1(C)CCCCN1 | 5.73 | – |
| COC(=O)[C@H](c1cccc(O)c1)[C@H]1CCCCN1 | 6.49 | – |
| COC(=O)[C@H](c1cccc(Cl)c1)[C@H]1CCCCN1 | 8.29 | – |
| COC(=O)[C@H](c1ccc(F)cc1)[C@H]1CCCCN1 | 7.46 | – |
| COC(=O)[C@H](c1ccccc1F)[C@H]1CCCCN1 | 5.85 | – |
| COC(=O)[C@H](c1cccc(F)c1)[C@H]1CCCCN1 | 7.39 | – |
| COC(=O)[C@H](c1cccc(N)c1)[C@H]1CCCCN1 | 6.58 | – |
| COC(=O)[C@H](c1ccc(N)cc1)[C@H]1CCCCN1 | 7.46 | – |
| COC(=O)[C@H](c1cccc(Cl)c1)[C@@]1(C)CCCCN1C | 6.80 | – |
| COC(=O)[C@H](c1ccc(I)cc1)[C@H]1CCCCN1 | 7.85 | – |
| COC(=O)[C@H](c1cccc(Br)c1)[C@H]1CCCCN1 | 8.38 | – |
| COC(=O)[C@H](c1ccc(OCO)c(CO)c1)[C@H]1CCCCN1C | 6.21 | – |
| COC(=O)[C@H](c1ccc([N+](=O)[O-])cc1)[C@H]1CCCCN1 | 6.31 | – |
| COC(=O)[C@H](c1ccc(OC)c(OC)c1)[C@H]1CCCCN1 | 6.09 | – |
| OC[C@H](c1ccccc1)[C@H]1CCCCN1Cc1ccccc1 | 7.63 | – |
| COC[C@H](c1ccccc1)[C@H]1CCCCN1Cc1ccccc1 | 7.75 | – |
| COC(=O)[C@H](c1ccccc1)[C@H]1CCCCN1Cc1ccccc1 | 7.28 | – |
| COC(=O)[C@H](c1ccc(C(F)(F)F)cc1)[C@H]1CCCCN1 | 6.21 | – |
| COC(=O)[C@H](c1ccc(O)cc1)[C@H]1CCCCN1C | – | 1200 nM |

| SMILES | pIC50 | IC50 |
| --- | --- | --- |
| COC(=O)[C@H](c1ccc(C)cc1)[C@H]1CCCCN1C | – | 141 nM |
| COC(=O)[C@H](c1ccc(Br)cc1)[C@H]1CCCCN1 | 8.16 | – |
| OC[C@H](c1ccccc1)[C@H]1CCCCN1 (racemic) | 6.35 | – |
| COC[C@H](c1ccccc1)[C@H]1CCCCN1 (racemic) | 7.01 | – |
| OC[C@H](c1ccc(Cl)c(Cl)c1)[C@H]1CCCCN1 (racemic) | 8.38 | – |
| CCN1CCCC[C@@H]1[C@H](CO)c1ccccc1 (racemic) | 5.63 | – |
| OC[C@H](c1cccc(F)c1)[C@H]1CCCCN1 (racemic) | 6.55 | – |
| COC[C@H](c1ccc(Cl)c(Cl)c1)[C@H]1CCCCN1 (racemic) | 8.77 | – |
| NC(=O)[C@H](c1ccc(Cl)c(Cl)c1)[C@H]1CCCCN1 (racemic) | 7.79 | – |
| CC(=O)OC[C@H](c1ccccc1)[C@H]1CCCCN1 (racemic) | 6.16 | – |
| NC(=O)[C@H](c1ccccc1)[C@H]1CCCCN1 (racemic) | 5.76 | – |
| CCc1ccc([C@@H](C(=O)OC)[C@H]2CCCCN2)cc1 (racemic) | 6.13 | – |
| COC(=O)[C@H](c1cc(Cl)cc(Cl)c1)[C@H]1CCCCN1 (racemic) | 7.18 | – |
| COC(=O)[C@H](c1cc(C)cc(C)c1)[C@H]1CCCCN1 (racemic) | 5.33 | – |
| COC(=O)[C@H](c1ccccc1)[C@H]1CCCCN1Cc1ccc([N+](=O)[O-])cc1 (racemic) | 6.95 | – |
| COC(=O)[C@H](c1ccccc1)[C@H]1CCCCN1Cc1ccc(Cl)cc1 (racemic) | 7.51 | – |
| C=CCN1CCCC[C@@H]1[C@H](C(=O)OC)c1ccccc1 (racemic) | 6.22 | – |
| COC(=O)[C@H](c1ccccc1)[C@H]1CCCCN1Cc1ccccc1Cl (racemic) | 6.61 | – |
| COC(=O)[C@H](c1ccccc1)[C@H]1CCCCN1CCCCCCc1ccccc1 (racemic) | 6.18 | – |
| COC(=O)[C@H](c1ccccc1)[C@H]1CCCCN1CCCCCc1ccccc1 (racemic) | 5.80 | – |
| COC(=O)[C@H](c1ccccc1)[C@H]1CCCCN1CCCCc1ccccc1 (racemic) | 6.69 | – |
| COC(=O)[C@H](c1ccccc1)[C@H]1CCCCN1CCc1ccccc1 (racemic) | 6.17 | – |
| COC(=O)[C@H](c1ccccc1)[C@H]1CCCCN1Cc1cccc(Cl)c1 (racemic) | 6.97 | – |
| COC(=O)[C@H](c1ccccc1)[C@H]1CCCCN1CCCc1ccccc1 (racemic) | 6.57 | – |

| SMILES | pIC50 | IC50 |
| --- | --- | --- |
| OC[C@H](c1ccccc1)[C@H]1CCCCN1CCc1ccccc1 (racemic) | 5.84 | – |
| OC[C@H](c1ccccc1)[C@H]1CCCCN1CCCCc1ccccc1 (racemic) | 6.21 | – |
| C#CCN1CCCC[C@@H]1[C@H](C(=O)OC)c1ccccc1 (racemic) | 6.09 | – |
| OC[C@H](c1ccccc1)[C@H]1CCCCN1CCCc1ccccc1 (racemic) | 6.71 | – |
| COC(=O)[C@H](c1ccccc1)[C@H]1CCCCN1Cc1ccc(N=C=S)cc1 (racemic) | 6.37 | – |
| COC(=O)[C@H](c1cccc(Cl)c1)[C@H]1CCCCN1Cc1ccccc1 (racemic) | 7.39 | – |
| CN(C)C(=O)[C@H](c1ccccc1)[C@H]1CCCCN1Cc1ccccc1 (racemic) | 5.76 | – |
| NC(=O)[C@H](c1ccccc1)[C@H]1CCCCN1Cc1ccccc1 (racemic) | 6.42 | – |
| COC(=O)[C@H](c1ccc(Cl)c(Cl)c1)[C@H]1CCCCN1Cc1ccccc1 (racemic) | 7.12 | – |
| OC[C@H](c1ccc(Cl)c(Cl)c1)[C@H]1CCCCN1Cc1ccccc1 (racemic) | 8.56 | 2.69 nM |
| COC[C@H](c1ccc(Cl)c(Cl)c1)[C@H]1CCCCN1Cc1ccccc1 (racemic) | 8.38 | – |
| O=C(OCc1ccccc1)[C@H](c1ccccc1)[C@H]1CCCCN1 (racemic) | 5.99 | – |
| OC[C@H](c1ccccc1)[C@H]1CCCCN1Cc1cccc(Cl)c1 (racemic) | 7.59 | – |
| COC(=O)[C@H](c1ccccc1)[C@H]1CCCCN1Cc1ccoc1 (racemic) | 6.34 | – |
| COC(=O)[C@H](c1ccccc1)[C@H]1CCCCN1Cc1cccs1 (racemic) | 6.65 | – |
| COC(=O)[C@H](c1ccccc1)[C@H]1CCCCN1Cc1ccsc1 (racemic) | 6.84 | – |
| COC(=O)[C@H](c1ccccc1)[C@H]1CCCCN1Cc1ccco1 (racemic) | 6.27 | – |
| COC(=O)[C@H](c1ccccc1)[C@H]1CCCCN1Cc1ccncc1 (racemic) | 6.89 | – |
| COC(=O)[C@H](c1ccccc1)[C@H]1CCCCN1Cc1cccnc1 (racemic) | 6.76 | – |
| COC(=O)[C@H](c1ccccc1)[C@H]1CCCCN1Cc1ccccn1 (racemic) | 6.43 | – |
| COC(=O)[C@H](c1ccccc1)[C@H]1CCCCN1Cc1ccc(Cl)s1 (racemic) | 6.41 | – |
| COC(=O)[C@H](c1ccccc1)[C@H]1CCCCN1Cc1ccc(OC)cc1 (racemic) | 7.10 | – |
